Source: PubChem BioAssay (several laboratories)
F508del corr – F508del CFTR correction, initial screen, CFBE line, single point | CFBE cells, YFP halide quenching; stimulated with forskolin plus potentiator P3; % fluorescence drop versus neutral controls | activity (quench increase), % at 7.58 µM | 0.36% of 350,000 active | AID 720511, 2013;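 active = mean added fluorescence quench of at least 8% versus neutral control, with both replicates also reaching 8%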;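 note: cells transiently co-express mutant CFTR-F508del with the halide-sensitive YFP; corrector assay measuring rescue of mutant channel to the surface after 24 h compound exposure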
LMPTP inh – LMPTP phosphatase inhibitors, primary screen, biochemical, fluorescence intensity, uHTS | Low molecular weight phosphotyrosine protein phosphatase (Homo sapiens), P24666 | recombinant LMPTP-A, OMFP fluorogenic substrate | inhibition, % at 20 µM | 0.22% of 360,000 active;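 active = compounds that cut the enzyme signal by at least half of the control window in the single-dose screen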;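 note: plate controls were DMSO wells with enzyme plus substrate for no effect and substrate without enzyme for full effect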
Target sequence (P24666 whole entry, looked up): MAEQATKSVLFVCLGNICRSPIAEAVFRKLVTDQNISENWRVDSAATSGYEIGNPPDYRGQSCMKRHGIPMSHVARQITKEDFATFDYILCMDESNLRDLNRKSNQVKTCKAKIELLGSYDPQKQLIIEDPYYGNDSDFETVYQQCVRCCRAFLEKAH
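Test system: LMPTP-A phosphatase enzyme; input: 0.625 nM LMPTP-A final; reagent: OMFP substrate, 400 µM final; compound dosing: 20 µM single dose, 3% DMSO; incubation: 50 min dark incubation at room temperature; measured by: endpoint fluorescence intensity from OMFP dephosphorylation; measure: % inhibition relative to no-enzyme and uninhibited control wells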
SUMO1-SIM PPI – modulators of SUMO1 protein-protein interactions, primary screen, biochemical, uHTS. SUMO1 binding to a labelled peptide, TR-FRET, 1 h. AID 602429, 2012. inhibition, % at 20 µM. 0.33% of 360,000 active. Small ubiquitin-related modifier 1 (Homo sapiens), P63165; in the data active = inhibition above about 37%
Target sequence (P63165 whole entry, looked up): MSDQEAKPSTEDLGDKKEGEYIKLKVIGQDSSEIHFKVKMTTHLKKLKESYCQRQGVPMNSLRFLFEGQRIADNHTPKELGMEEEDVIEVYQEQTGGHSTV
STEP block – STEP phosphatase inhibitors, primary screen, biochemical, fluorescence intensity, uHTS; Tyrosine-protein phosphatase non-receptor type 5 (Homo sapiens), P54829; recombinant STEP, OMFP fluorogenic substrate; inhibition, % at 20 µM; 0.25% of 360,000 active; AID 588621, 2011;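 active = inhibition at 20 µM, scaled per plate between control wells, above about 37%, limit read from the data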;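 note: 0% = DMSO with enzyme and substrate and 100% = substrate only without enzyme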
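medium = Bis-Tris buffer pH 6.0, 2.5 mM DTT, 0.005% Tween 20 | test system = STEP (striatal-enriched tyrosine phosphatase) enzyme, cell-free | measure = normalized % inhibition | compound dosing = 20 µM, 1% DMSO | also added = 25 µM OMFP | schedule = reaction 20 min, ambient temperature | measured by = fluorescence read at 480 nm ex / 540 nm em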
Scp-1 inhibitor – Scp-1 phosphatase inhibitors, primary screen, biochemical, colorimetric, uHTS. Carboxy-terminal domain RNA polymerase II polypeptide A small phosphatase 1 (Homo …. Recombinant Scp1, phosphopeptide, malachite green phosphate absorbance. inhibition, % at 20 µM. 0.88% of 340,000 active;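 active = inhibition above about 50% at 20 µM, limit read from the data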;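 note: plate controls were DMSO wells with enzyme for no effect and wells lacking enzyme for full effect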
Target sequence (Q9GZU7 76-261 limits assumed): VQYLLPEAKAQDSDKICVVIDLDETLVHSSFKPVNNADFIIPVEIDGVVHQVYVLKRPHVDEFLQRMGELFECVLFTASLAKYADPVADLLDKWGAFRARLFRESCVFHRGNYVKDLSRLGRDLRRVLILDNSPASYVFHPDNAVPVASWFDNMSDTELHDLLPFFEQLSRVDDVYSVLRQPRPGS
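Material: truncated SCP-1 phosphatase (76-261aa) / Buffer or medium: 50 mM Tris acetate pH 5.5, 0.005% Tween-20, 10 mM MgCl2 / Compound dosing: one concentration, 20 µM, with 1.0% DMSO / Incubation: 45 min room-temperature reaction, 5 min colour, 30 min stabiliser / Detection: colorimetric free-phosphate detection, absorbance 630 nm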
DNMT1 inh – human DNMT1 methyltransferase inhibitors, primary screen, biochemical, molecular beacon, fluorescence, HinP1I cleavage, uHTS. 0.83% of 360,000 active. DNA (cytosine-5)-methyltransferase 1 (Homo sapiens), P26358. inhibition (reported as % activation of signal), % at 10 µM. AID 588458, 2011; in the data active = inhibition above about 50%
* marks the source's active call; other numbers are inactive results. Only some compounds are listed: those with a hit (about 1.6% of all), similar ones and a draw of the others.

Screening C[C@@H]1CN([C@H](C)CO)S(=O)(=O)c2ccc(C#Cc3ccncc3)cc2O[C@H]1CN(C)C(=O)C1CCOCC1 returned F508del corr -2.6.
O=C(Nc1ccccc1Cl)c1cnccn1 was read as LMPTP inh -0.9, SUMO1-SIM PPI -3.8, STEP block 4.5, Scp-1 inhibitor -4.1 and DNMT1 inh 1.0.
Screening COc1cccc(/C=N/Nc2nn3cnnc3c3ccccc23)c1O returned LMPTP inh 2.9, SUMO1-SIM PPI 3.0, STEP block 1.2, Scp-1 inhibitor 4.1 and DNMT1 inh 4.7.
Screening COc1ccc(CN2CC(C(=O)NCc3ccccn3)CC2=O)cc1 (stereo unspecified) returned LMPTP inh 0.9, SUMO1-SIM PPI 0.2, STEP block -0.9, Scp-1 inhibitor 9.8 and DNMT1 inh 2.4.
O=C(CN1CCCC1)N/N=C/c1c(O)ccc2ccccc12 was read as F508del corr 10.0*, LMPTP inh 0.9, SUMO1-SIM PPI -5.9, STEP block 4.0, Scp-1 inhibitor -12.1 and DNMT1 inh -22.4.
Screening CC(=O)N(C)C[C@H]1OCc2ccccc2-c2c(n(C)c3ccccc23)C(=O)N([C@H](C)CO)C[C@H]1C returned F508del corr 0.7.
`C[C@@H](NC(=O)[C@H]1[C@H](CO)[C@H]2Cn3c(ccc(-c4cccnc4)c3=O)[C@H]2N1C)c1ccccc1` gave F508del corr 1.9.
Screening O=C(/C=C/c1ccco1)NC(=S)Nc1cccc(C(=O)O)c1 returned F508del corr -1.6, LMPTP inh 0.4, SUMO1-SIM PPI 1.9, STEP block 15.1, Scp-1 inhibitor 64.5* and DNMT1 inh 37.8.
`Cc1ccc(S(=O)(=O)N(C)C[C@H]2Oc3ccc(NC(=O)Nc4ccc(F)cc4)cc3C(=O)N([C@H](C)CO)C[C@@H]2C)cc1` gave F508del corr -1.6.
CCN(CC)C(=O)c1ncn(C)c1C(=O)N(CC)CC was read as F508del corr -3.7, LMPTP inh -0.6, SUMO1-SIM PPI 0.1, STEP block 0.4, Scp-1 inhibitor 92.4* and DNMT1 inh 19.0.
Screening COCCNc1nc(NCc2ccc(C(C)C)cc2)c2sccc2n1 returned F508del corr 3.7, LMPTP inh 50.7*, SUMO1-SIM PPI 1.4, STEP block 2.1 and DNMT1 inh 1.8.
`O=c1c(Cl)c(Cl)cnn1-c1ccccc1` gave F508del corr -3.1, LMPTP inh -1.0, SUMO1-SIM PPI -9.2, STEP block 2.8, Scp-1 inhibitor -4.0 and DNMT1 inh 5.7.
Nc1cc2nsnc2cc1Br was read as LMPTP inh 21.7, SUMO1-SIM PPI 79.6*, STEP block 35.1, Scp-1 inhibitor 5.7 and DNMT1 inh 111.5*.
`CC1CCN(C(=O)c2ccc(S(=O)(=O)N3CCCC3)cc2)CC1` gave F508del corr 9.3*, LMPTP inh -0.5, SUMO1-SIM PPI 37.2, STEP block -1.0, Scp-1 inhibitor -3.4 and DNMT1 inh 0.0.
For C[C@H]1c2cccc(O)c2C(O)=C2C(=O)C3(O)C(O)=C(C(N)=O)C(=O)[C@@H](N(C)C)[C@@H]3[C@@H](O)[C@@H]21 (stereo partly specified) the results were F508del corr 2.2, LMPTP inh 0.7, SUMO1-SIM PPI 0.7, STEP block -1.9, Scp-1 inhibitor -14.5 and DNMT1 inh -2.1.
For COc1ccc(CNC2CC(C)N(C)CC2C)cc1OC (stereo unspecified) the results were F508del corr 2.5, LMPTP inh 53.0*, SUMO1-SIM PPI 20.5, STEP block -2.8, Scp-1 inhibitor -2.4 and DNMT1 inh 0.8.
`NC(=O)c1ccc(NC(=O)CSC2=Nc3ccccc3C3CC=NN23)cc1` (stereo unspecified) gave LMPTP inh 0.1, SUMO1-SIM PPI 47.1*, STEP block -2.5, Scp-1 inhibitor -5.2 and DNMT1 inh -1.3.
